According to ChEMBL document CHEMBL1133696, “Development of a lead inhibitor for the A16V+S108T mutant of dihydrofolate reductase from the cycloguanil-resistant strain (T9/94) of Plasmodium falciparum” (J Med Chem, 2000):

Assays:
Plasmodium falciparum [1] = assay: (§1) Growth inhibition (IC50) against Plasmodium falciparum wild-type TM4/8.2; format: functional, organism-based
Outline: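 TM4/8.2 clone (wild-type DHFR) grown in human erythrocytes, RPMI 1640 with 25 mM HEPES pH 7.4, 0.2% NaHCO3, gentamicin, 10% human serum, 37 °C, 3% CO2. Drug from DMSO (final 0.1%), 1.5% cell suspension at 1-2% parasitemia; [3H]-hypoxanthine added after 24 h, a further 18-24 h incubation. IC50 from sigmoidal incorporation-versus-concentration curve.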

Plasmodium falciparum [2] = assay: Inhibition of Plasmodium falciparum T9/94 mutant; format: functional, organism-based
Outline: (§2)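 Parasites kept in human erythrocytes in RPMI 1640 with 25 mM HEPES pH 7.4, 0.2% NaHCO3, gentamicin and 10% human serum, at 37 °C under 3% CO2. Clones used were TM4/8.2 (wild-type DHFR) and T9/94 RC17 (A16V+S108T). Drug dilutions were made from DMSO stocks, final DMSO 0.1%, and added to a 1.5% cell suspension at 1-2% parasitemia. After 24 h, 0.25 µCi [3H]-hypoxanthine was added for a further 18-24 h, then scintillation counting. IC50 taken from a sigmoidal curve.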

[3] = target: Bifunctional dihydrofolate reductase-thymidylate synthase (Plasmodium falciparum K1) (UniProt P13922); assay: Selectivity ratio of growth inhibition against Plasmodium falciparum TM4/8.2(wild-type) and T9/94(mutant); format: functional
Bifunctional dihydrofolate reductase-thymidylate synthase (Plasmodium falciparum K1), sequence (P13922 whole entry, looked up): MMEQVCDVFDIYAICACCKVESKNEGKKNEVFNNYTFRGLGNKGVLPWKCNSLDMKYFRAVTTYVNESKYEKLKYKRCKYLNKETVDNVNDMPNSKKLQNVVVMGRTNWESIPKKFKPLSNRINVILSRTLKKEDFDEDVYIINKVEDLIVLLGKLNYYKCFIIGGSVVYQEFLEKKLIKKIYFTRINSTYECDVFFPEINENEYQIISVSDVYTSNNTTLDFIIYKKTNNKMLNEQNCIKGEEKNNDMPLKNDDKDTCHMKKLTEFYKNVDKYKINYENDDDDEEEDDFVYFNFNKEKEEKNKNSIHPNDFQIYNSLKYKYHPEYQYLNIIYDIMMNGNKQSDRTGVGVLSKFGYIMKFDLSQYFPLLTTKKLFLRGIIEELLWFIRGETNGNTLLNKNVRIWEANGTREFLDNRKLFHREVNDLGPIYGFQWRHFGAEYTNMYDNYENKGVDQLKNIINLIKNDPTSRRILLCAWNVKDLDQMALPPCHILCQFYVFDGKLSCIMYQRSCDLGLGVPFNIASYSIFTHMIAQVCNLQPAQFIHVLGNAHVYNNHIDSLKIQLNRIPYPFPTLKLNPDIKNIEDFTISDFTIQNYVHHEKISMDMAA

[4] = target: Bifunctional dihydrofolate reductase-thymidylate synthase (Plasmodium falciparum K1) (UniProt P13922); assay: Ratio of inhibitory constant of mutant by wild-type DHFRs of Plasmodium falciparum
[5] = target: Bifunctional dihydrofolate reductase-thymidylate synthase (Plasmodium falciparum K1) (UniProt P13922); assay: Evaluated for activity of compound relative to Cycloguanil
[6] = target: T1, Bifunctional dihydrofolate reductase-thymidylate synthase (Plasmodium falciparum K1, UniProt P13922, A16V/S108T); assay: Inhibition constant (Ki mut) against A16V+S108T Mutant DHFRs of Plasmodium falciparum
T1 sequence (P13922 whole entry, looked up, stated change not applied): as the sequence (P13922 whole entry, looked up) above

[7] = target: Bifunctional dihydrofolate reductase-thymidylate synthase (Plasmodium falciparum K1) (UniProt P13922); assay: Evaluated for activity of relative to Cycloguanil
[8] = target: T1, Bifunctional dihydrofolate reductase-thymidylate synthase; assay: Evaluated for inhibition constant (Ki mut) against A16V+S108T Mutant dihydrofolate reductase of Plasmodium falciparum
[9] = Selectivity ratio of growth inhibition values of wild-type (TM4/8.2) and mutant (T9/94) clones of Plasmodium falciparum
Outline: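 Clones TM4/8.2 (wild-type DHFR) and T9/94 RC17 (A16V+S108T) grown in human erythrocytes in RPMI 1640 with 25 mM HEPES pH 7.4 and 10% human serum, 37 °C, 3% CO2. 1.5% cell suspension at 1-2% parasitemia with drug in 0.1% DMSO final for 24 h, then [3H]-hypoxanthine 18-24 h. IC50 taken from sigmoidal curves; ratio is T9/94 IC50 over TM4 IC50.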

Plasmodium falciparum [10] = assay: as §1; format: functional, organism-based; outline: as §2; remark: listed apart in the source

Structure (SMILES): NC1=NC(c2ccccc2)N(c2ccc(Cl)c(Cl)c2)C(N)=N1 (centres undefined)
- IC50 (Plasmodium falciparum [1]): 40 nM
- IC50 (Plasmodium falciparum [2]): 29 nM

Structure (SMILES): CCC1N=C(N)N=C(N)N1c1ccc(C)cc1 (centres undefined)
- IC50 ratio [3]: 1.89
- IC50 (Plasmodium falciparum [1]): 273 nM
- Ratio [4]: 22
- Relative activity [5]: 0.1
- Ki [6]: 128 nM
- Relative activity [7]: 3.9
- IC50 (Plasmodium falciparum [2]): 517 nM

Structure (SMILES): CCC1N=C(N)N=C(N)N1c1ccc(Cl)cc1 (centres undefined)
- IC50 ratio [3]: 12.2
- IC50 (Plasmodium falciparum [1]): 40 nM
- Ratio [4]: 52
- Relative activity [5]: 0.14
- Ki [6]: 189 nM
- Relative activity [7]: 2.4
- IC50 (Plasmodium falciparum [2]): 486 nM

Structure (SMILES): CCCCC1N=C(N)N=C(N)N1c1ccc(Cl)cc1 (centres undefined)
- Ki [8]: 167 nM
- IC50 ratio [9]: 2.25
- IC50 (Plasmodium falciparum [1]): 111 nM
- Ratio [4]: 45
- Relative activity [5]: 0.1
- Relative activity [7]: 2.5
- IC50 (Plasmodium falciparum [2]): 250 nM

Structure (SMILES): NC1=NC(c2ccccc2)N(c2ccc(Cl)cc2)C(N)=N1 (centres undefined)
- Ki [8]: 49 nM
- IC50 (Plasmodium falciparum [1]): 27 nM
- Relative activity [5]: 0.04
- Relative activity [7]: 3
- IC50 (Plasmodium falciparum [2]): 44 nM

Structure (SMILES): CC1(C)N=C(N)N=C(N)N1c1cccc(Cl)c1
- IC50 (Plasmodium falciparum [1]): 60 nM
- IC50 (Plasmodium falciparum [2]): 298 nM

Structure (SMILES): CC(C)C1N=C(N)N=C(N)N1c1ccc(Br)cc1 (centres undefined)
- IC50 ratio [3]: 1.14
- IC50 (Plasmodium falciparum [1]): 638 nM
- Ratio [4]: 40
- Relative activity [5]: 0.9
- Ki [6]: 1200 nM
- Relative activity [7]: 20
- IC50 (Plasmodium falciparum [2]): 725 nM

Structure (SMILES): CC1(C)N=C(N)N=C(N)N1c1ccc(Br)cc1
- IC50 ratio [3]: 89
- IC50 (Plasmodium falciparum [1]): 31 nM
- Ratio [4]: 1770
- Relative activity [5]: 1.5
- Ki [6]: 1950 nM
- Relative activity [7]: 0.7
- IC50 (Plasmodium falciparum [2]): 2760 nM

Structure (SMILES): CCCC1N=C(N)N=C(N)N1c1ccc(Cl)cc1 (centres undefined)
- Ki [8]: 107 nM
- IC50 ratio [3]: 5.62
- IC50 (Plasmodium falciparum [1]): 65 nM
- Ratio [4]: 23
- Relative activity [5]: 0.08
- Relative activity [7]: 3.1
- IC50 (Plasmodium falciparum [2]): 365 nM

Structure (SMILES): CCCC1N=C(N)N=C(N)N1c1ccc(Br)cc1 (centres undefined)
- Ki [8]: 127 nM
- IC50 ratio [3]: 3.97
- IC50 (Plasmodium falciparum [1]): 63 nM
- Ratio [4]: 49
- Relative activity [5]: 0.1
- Relative activity [7]: 1.7
- IC50 (Plasmodium falciparum [2]): 250 nM

Structure (SMILES): Cc1ccc(N2C(N)=NC(N)=NC2c2ccccc2)cc1 (centres undefined)
- Ki [8]: 170 nM
- IC50 ratio [3]: 0.29
- IC50 (Plasmodium falciparum [1]): 136 nM
- Ratio [4]: 22
- Relative activity [5]: 0.13
- Relative activity [7]: 5.1
- IC50 (Plasmodium falciparum [2]): 39 nM

Structure (SMILES): Cc1ccc(N2C(N)=NC(N)=NC2(C)C)cc1
- IC50 (Plasmodium falciparum [1]): 65 nM
- IC50 (Plasmodium falciparum [2]): 3620 nM

Structure (SMILES): CC(C)(C)C1N=C(N)N=C(N)N1c1ccc(Cl)cc1 (centres undefined)
- IC50 (Plasmodium falciparum [1]): 2910 nM
- Relative activity [5]: 63
- Ki [6]: 82700 nM
- IC50 (Plasmodium falciparum [2]): 2820 nM

Structure (SMILES): CC1N=C(N)N=C(N)N1c1ccc(Cl)cc1 (centres undefined)
- IC50 ratio [3]: 1
- IC50 (Plasmodium falciparum [1]): 348 nM
- Ratio [4]: 31
- Relative activity [5]: 0.09
- Ki [6]: 127 nM
- Relative activity [7]: 2.7
- IC50 (Plasmodium falciparum [2]): 347 nM

Structure (SMILES): NC1=NCN(c2ccc(Cl)cc2)C(N)=N1
- Ki [8]: 646 nM
- IC50 ratio [3]: 0.33
- IC50 (Plasmodium falciparum [1]): 952 nM
- Ratio [4]: 26
- Relative activity [5]: 0.5
- Relative activity [7]: 16
- IC50 (Plasmodium falciparum [2]): 313 nM

Structure (SMILES): Cc1ccc(N2C(N)=NC(N)=NC2C)cc1 (centres undefined)
- IC50 ratio [3]: 1
- IC50 (Plasmodium falciparum [1]): 462 nM
- Ratio [4]: 7.9
- Relative activity [5]: 0.14
- Ki [6]: 185 nM
- Relative activity [7]: 15
- IC50 (Plasmodium falciparum [2]): 464 nM

Structure (SMILES): CC1N=C(N)N=C(N)N1c1ccc(Br)cc1 (centres undefined)
- IC50 ratio [3]: 2.1
- IC50 (Plasmodium falciparum [1]): 132 nM
- Ratio [4]: 35
- Relative activity [5]: 0.15
- Ki [6]: 202 nM
- Relative activity [7]: 3.8
- IC50 (Plasmodium falciparum [2]): 277 nM

Structure (SMILES): CC(C)C1N=C(N)N=C(N)N1c1ccc(Cl)cc1 (centres undefined)
- IC50 ratio [3]: 0.97
- IC50 (Plasmodium falciparum [1]): 2910 nM
- Ratio [4]: 25
- Relative activity [5]: 1.2
- Ki [6]: 1540 nM
- Relative activity [7]: 40.3
- IC50 (Plasmodium falciparum [2]): 2820 nM

Structure (SMILES): CCC1N=C(N)N=C(N)N1c1ccc(Br)cc1 (centres undefined)
- IC50 ratio [3]: 3.24
- IC50 (Plasmodium falciparum [1]): 132 nM
- Ratio [4]: 37
- Relative activity [5]: 0.15
- Ki [6]: 202 nM
- Relative activity [7]: 1.8
- IC50 (Plasmodium falciparum [2]): 220 nM

Structure (SMILES): CCCC1N=C(N)N=C(N)N1c1ccc(C)cc1 (centres undefined)
- IC50 ratio [3]: 0.91
- IC50 (Plasmodium falciparum [1]): 167 nM
- Ratio [4]: 14
- Relative activity [5]: 0.14
- Ki [6]: 188 nM
- Relative activity [7]: 9.1
- IC50 (Plasmodium falciparum [2]): 152 nM

Structure (SMILES): CC1(C)N=C(N)N=C(N)N1c1ccccc1
- IC50 ratio [3]: 0.82
- IC50 (Plasmodium falciparum [1]): 546 nM
- Ratio [4]: 69
- Relative activity [5]: 1.05
- Ki [6]: 1380 nM
- Relative activity [7]: 13
- IC50 (Plasmodium falciparum [2]): 445 nM

Structure (SMILES): NC1=NC(c2ccccc2)N(c2cccc(Cl)c2)C(N)=N1 (centres undefined)
- Ki [8]: 10 nM
- IC50 ratio [3]: 0.05
- IC50 (Plasmodium falciparum [1]): 455 nM
- Ratio [4]: 0.9
- Relative activity [5]: 0.008
- Relative activity [7]: 7.8
- IC50 (Plasmodium falciparum [2]): 24 nM

Structure (SMILES): NC1=NC(c2ccccc2)N(c2ccc(Br)cc2)C(N)=N1 (centres undefined)
- Ki [8]: 90 nM
- IC50 ratio [3]: 3.86
- IC50 (Plasmodium falciparum [1]): 47 nM
- Ratio [4]: 31
- Relative activity [5]: 0.07
- Relative activity [7]: 1.9
- IC50 (Plasmodium falciparum [2]): 180 nM

Structure (SMILES): NC1=NCN(c2ccccc2)C(N)=N1
- IC50 ratio [3]: 0.03
- IC50 (Plasmodium falciparum [1]): 11600 nM
- Ratio [4]: 1.8
- Relative activity [5]: 0.4
- Ki [6]: 585 nM
- Relative activity [7]: 220
- IC50 (Plasmodium falciparum [2]): 356 nM

Structure (SMILES): CC1N=C(N)N=C(N)N1c1cccc(Cl)c1 (centres undefined)
- IC50 (Plasmodium falciparum [2]): 28 nM

Structure (SMILES): CC1(C)N=C(N)N=C(N)N1c1ccc(F)cc1
- IC50 ratio [3]: 3.4
- IC50 (Plasmodium falciparum [1]): 294 nM
- Ratio [4]: 355
- Relative activity [5]: 1.2
- Ki [6]: 1630 nM
- Relative activity [7]: 3
- IC50 (Plasmodium falciparum [2]): 1000 nM

Structure (SMILES): NC1=NCN(c2ccc(F)cc2)C(N)=N1
- IC50 ratio [3]: 0.03
- IC50 (Plasmodium falciparum [1]): 9660 nM
- Ratio [4]: 1.7
- Relative activity [5]: 0.4
- Ki [6]: 469 nM
- Relative activity [7]: 180
- IC50 (Plasmodium falciparum [2]): 312 nM

Structure (SMILES): Cc1ccc(N2C(N)=NC(N)=NC2C(C)C)cc1 (centres undefined)
- IC50 ratio [3]: 0.42
- IC50 (Plasmodium falciparum [1]): 8220 nM
- Ratio [4]: 8.7
- Relative activity [5]: 1.11
- Ki [6]: 1460 nM
- Relative activity [7]: 111
- IC50 (Plasmodium falciparum [2]): 3450 nM

Structure (SMILES): CC1(C)N=C(N)N=C(N)N1c1ccc(Cl)cc1 [CYCLOGUANIL]
- IC50 ratio [3]: 60.8
- Ratio [4]: 876
- Relative activity [5]: 1
- Ki [6]: 1310 nM
- Relative activity [7]: 1
- IC50 (Plasmodium falciparum [10]): 40 nM
- IC50 (Plasmodium falciparum [2]): 2430 nM

Structure (SMILES): CC1N=C(N)N=C(N)N1c1ccc(Cl)c(Cl)c1 (centres undefined)
- IC50 ratio [3]: 0.54
- IC50 (Plasmodium falciparum [1]): 35 nM
- Ratio [4]: 12.7
- Relative activity [5]: 0.014
- Ki [6]: 17.8 nM
- Relative activity [7]: 0.9
- IC50 (Plasmodium falciparum [2]): 19 nM
